Experiment [1] is described as follows: inhibitors of TNFa-induced NFkB p65 translocation, primary screen, imaging, HUVEC, MLSMR starter and 10KST1 sets (AID 438).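 Also: compound added about 3h40 before a 20 min TNFalpha stimulation.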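 As to inhibition: signal is the nuclear over cytoplasmic p65 intensity ratio per well.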 The settings on record: HUVEC TNFa-induced p65 nuclear translocation; cell count: measured here: nuclei count (cytotoxicity indicator), at 2.08 µM; inhibition: at 2 µM, stronger effect = higher value, 0% TNFa-plus-vehicle, 100% no-TNFa wells.
The nature of experiment [2]: inhibitors of mutant huntingtin aggregation, primary screen, imaging, exon1htt(103Q)mCFP cells, high-content imaging (AID 483;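 active = visual image review flags a hit and inhibition of aggregation exceeds 20%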;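 also: compound exposure lasted 3 days before fixation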;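 as to nuclei count: percent of the per-plate median nuclei count of sample wells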). The settings on record: exon1htt(103Q)mCFP cell line, aggregate imaging, at 2 µM; inhibition of aggregation: stronger effect = higher value; nuclei count: measured here: cell count, toxicity.
Experiment [3] can be described thus: inhibitors of E-selectin induction by TNFa, primary screen, imaging, HUVEC, immunofluorescence, MLSMR starter and 10KST1 sets (AID 487;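 active = visually confirmed hit in the image check and inhibition above 20%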;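 as to inhibition: signal is fraction of cell area covered by stained E-selectin grains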;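 as to nuclei count: 100% = median nuclei count of all wells on the same plate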). The settings on record: HUVEC TNFalpha-induced E-selectin immunofluorescence imaging, at 2 µM; inhibition: stronger effect = higher value; nuclei count: measured here: cell number, toxicity.
Experiment [4] concerns the target Voltage-gated potassium channel subunit beta-2 (Rattus norvegicus) (UniProt P62483). Kind of experiment: KvBeta enzyme negative modulators, primary screen, biochemical, NADPH fluorescence (AID 622;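 active = fluorescence slope higher than the sample average by over 3 SD, cut at about -0.22 in these data, passing the limit was not always enough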;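 also: slope of raw intensity against log time taken from 70 to 1610 s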). Conditions: recombinant KvBeta, 4-cyanobenzaldehyde reduction, at 10 µM, stronger effect = higher value.
The target is the same in experiment [5]. Description: KvBeta positive modulators, primary screen, biochemical, NADPH fluorescence (AID 623;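 active = NADPH fluorescence slope more negative than the mean of all samples by about 3 SD, 99.7% confidence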;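 also: fluorescence intensity change per second fitted from 20 to 320 s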). Conditions: Recombinant KvBeta, NADPH fluorescence decrease slope, 10 min; at 10 µM; stronger effect = lower value.
Experiment [6] addresses Muscarinic acetylcholine receptor M4 (Homo sapiens) (UniProt P08173). Description: compounds altering M4/GIRK thallium flux, either direction, primary screen, M4 allosteric agonist project, cell-based, HEK293 M4/GIRK, BTC-AM (AID 625;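 active = fluorescence slope after compound addition differing from the mean of all tested samples at 99.7% confidence, mostly higher but some lower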;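 also: thallium influx through GIRK channels coupled to M4 in HEK293 cells with BTC-AM dye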). Conditions: at 10 µM, actives lie on both sides. In a few lines: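 System: HEK293 cells with M4 receptor and GIRK channels | Incubation: Cells overnight at 37 °C, BTC-AM loading 1 h, reads 2 min total | Technique: Kinetic BTC-AM fluorescence sampled at 1 Hz, 10 s pre-addition baseline | Measure: Post-addition slope, 15–24 s, of baseline-normalized fluorescence | Control set: Carbachol positive, DMSO negative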

A short description of experiment [7]: inhibitors of Sendai virus-induced IRF3 signaling, primary screen, TLR/RLR signaling modifier project, cell-based, Sendai virus stimulus, luciferase, 10K MLSCN set (AID 602276;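 active = inhibition at or above 50% at 10 µM; inactive = inhibition below 50%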;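 also: firefly luciferase from ISG56 promoter only with Renilla not read in this screen; 0% = Sendai virus plus DMSO and 100% = medium plus DMSO without virus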). The settings on record: HEK293 RL24 IRF3 luciferase reporter, at 10 µM, stronger effect = higher value. (In general: Reporter assays use an easily measured gene product as a stand-in for the process of interest.)

Experiment [8] in a line: inhibitors of poly I:C-induced TLR3 signaling, primary screen, cell-based, poly I:C stimulus, luciferase, 10K MLSCN set (AID 602277;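 active = inhibition of the reporter signal at or above 50%; inactive = inhibition below 50%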). Conditions: HEK293-TLR3 RL24 IRF3 luciferase reporter, at 10 µM, stronger effect = higher value.

The source made the active and inactive calls.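 The calls were made as follows, unless noted: active = inhibition above 20% together with a positive visual image hit; inconclusive = visual image hit but inhibition not above 20%; inactive = no visual image hit.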

Muscarinic acetylcholine receptor M4 (Homo sapiens), sequence (P08173 whole entry, looked up): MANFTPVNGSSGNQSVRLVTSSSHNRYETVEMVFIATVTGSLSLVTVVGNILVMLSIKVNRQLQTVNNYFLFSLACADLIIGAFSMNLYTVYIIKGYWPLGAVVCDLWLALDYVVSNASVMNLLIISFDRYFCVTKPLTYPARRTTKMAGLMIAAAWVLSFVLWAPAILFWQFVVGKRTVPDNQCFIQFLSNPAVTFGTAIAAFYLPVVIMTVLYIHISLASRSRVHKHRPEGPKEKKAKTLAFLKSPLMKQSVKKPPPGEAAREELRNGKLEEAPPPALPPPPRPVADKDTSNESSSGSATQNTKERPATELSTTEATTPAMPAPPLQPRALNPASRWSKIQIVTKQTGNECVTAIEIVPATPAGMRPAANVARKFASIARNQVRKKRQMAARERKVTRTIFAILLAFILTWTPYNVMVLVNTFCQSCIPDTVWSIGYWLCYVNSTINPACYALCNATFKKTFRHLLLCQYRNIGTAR
Voltage-gated potassium channel subunit beta-2 (Rattus norvegicus), sequence (P62483 whole entry, looked up): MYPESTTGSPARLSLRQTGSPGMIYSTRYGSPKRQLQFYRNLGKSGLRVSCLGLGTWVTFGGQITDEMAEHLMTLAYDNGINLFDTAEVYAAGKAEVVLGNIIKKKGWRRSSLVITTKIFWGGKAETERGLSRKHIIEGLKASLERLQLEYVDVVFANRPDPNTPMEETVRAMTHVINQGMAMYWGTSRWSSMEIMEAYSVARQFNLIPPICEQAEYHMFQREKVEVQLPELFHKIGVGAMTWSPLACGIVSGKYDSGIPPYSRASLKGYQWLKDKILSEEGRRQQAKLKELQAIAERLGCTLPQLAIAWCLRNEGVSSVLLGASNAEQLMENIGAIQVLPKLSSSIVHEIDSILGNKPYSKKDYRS

As to `N#Cc1cnc(SCC(=O)Nc2ccccc2C(F)(F)F)nc1N`, the cell count in experiment [1] came out at 743. The inhibition in experiment [1] is 2.2% (inactive); in experiment [3], -205% (inactive); in experiment [7], 14% (inactive); in experiment [8] it was 22.7% (inactive). Moreover, the inhibition of aggregation in experiment [2] was 15.1% (inactive). In addition, the nuclei count in experiment [2] stood at 102%; in experiment [3], 121%. The figures for the fluorescence slope in experiment [4] and in experiment [6] were -0.371 (inactive) and 0.00496 (inactive), respectively. For the same compound, the NADPH fluorescence slope in experiment [5] was 5.4e-05 (inactive).

For `CCn1c(SCC(=O)c2ccc3c(c2)OCCO3)nnc1-c1ccco1`, the cell count in experiment [1] was 571. The inhibition in experiment [1] was -38.8% (inactive); in experiment [3], -52.3% (inactive); in experiment [7], 11.1% (inactive); in experiment [8] it was 0.911% (inactive). Also, in experiment [2], the inhibition of aggregation is -1% (inactive). In addition, the nuclei count in experiment [2] is 115%; in experiment [3], 117%. Moreover, the values for the fluorescence slope in experiment [4] and in experiment [6] were -0.514 (inactive) and 0.00561 (inactive), respectively. Moreover, the NADPH fluorescence slope in experiment [5] was -2.2e-05 (inactive).

For `COc1ccc(S(=O)(=O)NC2CCCCC2)c(C)c1C`, the cell count in experiment [1] worked out at 426. In addition, the inhibition was 8.4% (inactive) in experiment [1], 65.4% (inactive) in experiment [3], 20.3% (inactive) in experiment [7] and 26.9% (inactive) in experiment [8]. In experiment [2], the inhibition of aggregation is -3% (inactive). Moreover, the figures for the nuclei count in experiment [2] and in experiment [3] were 101% and 108%, respectively. Besides, the results for the fluorescence slope in experiment [4] and in experiment [6] were -0.557 (inactive) and 0.00523 (inactive), respectively. Besides, the NADPH fluorescence slope in experiment [5] is 1.8e-05 (inactive).

Consider `COc1ccc(N2CCN(C(c3cccc(OC)c3OC)c3nnnn3C3CCCC3)CC2)cc1` (stereo not drawn), for which the cell count in experiment [1] was found to be 709. Moreover, the inhibition is 20% (inactive) in experiment [1], 36.9% (inactive) in experiment [3], -1.29% (inactive) in experiment [7] and 21.9% (inactive) in experiment [8]. Besides, in experiment [2], the inhibition of aggregation was -7.2% (inactive). Besides, the nuclei count is 96.3% in experiment [2] and 76.2% in experiment [3]. The fluorescence slope in experiment [4] is -0.508 (inactive); in experiment [6] it was 0.00439 (inactive). The NADPH fluorescence slope in experiment [5] was 9.8e-05 (inactive).

Take `Cc1cc(NS(=O)(=O)c2ccc(NC(=O)C(C)N3C(=O)c4ccccc4C3=O)cc2)nc(C)n1` (stereo not drawn): the cell count in experiment [1] turned out to be 257. Besides, the inhibition in experiment [1] was -2.1% (inactive); in experiment [3], -11.1% (inactive); in experiment [7], 14.9% (inactive); in experiment [8] it was 18.8% (inactive). The inhibition of aggregation in experiment [2] was 4.6% (inactive). The nuclei count was 98.5% in experiment [2] and 90.8% in experiment [3]. Moreover, the fluorescence slope in experiment [4] is -0.557 (inactive); in experiment [6] it was 0.00257 (inactive). Further, the NADPH fluorescence slope in experiment [5] is -5.8e-05 (inactive).

For the compound `CSc1nc(N2CCOCC2)c2c(c1C#N)CCCCC2`, the cell count in experiment [1] stood at 690. The inhibition was -11.9% (inactive) in experiment [1], -4.6% (inactive) in experiment [3], 23% (inactive) in experiment [7] and 27.5% (inactive) in experiment [8]. For the same compound, the inhibition of aggregation in experiment [2] is -18.9% (inactive). Further, the nuclei count came to 117% in experiment [2] and 111% in experiment [3]. For the same compound, the fluorescence slope in experiment [4] was -0.579 (inactive); in experiment [6] it was 0.00519 (inactive). In experiment [5], the NADPH fluorescence slope was 2.1e-05 (inactive).

Take `O=C1CC(c2ccc(Cl)cc2)n2nc(N3C(=O)c4ccccc4C3=O)nc2N1` (stereo not drawn): the cell count in experiment [1] came out at 346. The inhibition in experiment [1] was 11.4% (inactive); in experiment [3] it was 30.5% (inactive); in experiment [7], 16.6% (inactive); in experiment [8], 24.4% (inactive). In addition, the inhibition of aggregation in experiment [2] was -2.1% (inactive). Moreover, the values for the nuclei count in experiment [2] and in experiment [3] were 104% and 98.9%, respectively. The fluorescence slope is -0.587 (inactive) in experiment [4] and 0.00353 (inactive) in experiment [6]. The NADPH fluorescence slope in experiment [5] is -3.9e-05 (inactive).

Consider `O=C(NCc1cccnc1)c1ccccc1Br`, for which the cell count in experiment [1] was found to be 397. For the same compound, the inhibition was -0.5% (inactive) in experiment [1], -18.8% (inactive) in experiment [3], 15.2% (inactive) in experiment [7] and 20.8% (inactive) in experiment [8]. Besides, the inhibition of aggregation in experiment [2] was 4.6% (inactive). Moreover, the nuclei count in experiment [2] was found to be 104%; in experiment [3] it was 112%. Moreover, the fluorescence slope in experiment [4] is -0.521 (inactive); in experiment [6], 0.00504 (inactive). The NADPH fluorescence slope in experiment [5] is -1.1e-05 (inactive).

As to `CCOc1cc(C2c3c(n[nH]c3C)C(=O)N2c2ccc(Br)cc2)ccc1O` (stereo not drawn), in experiment [1], the cell count was 572. The inhibition in experiment [1] was -2.3% (inactive); in experiment [3] it was -89.9% (inactive); in experiment [7] it was 30.1% (inactive); in experiment [8] it was 30% (inactive). Further, the inhibition of aggregation in experiment [2] is 7.8% (inactive). Also, the results for the nuclei count in experiment [2] and in experiment [3] were 109% and 110%, respectively. Besides, the fluorescence slope was -0.373 (inactive) in experiment [4] and 0.00604 (inactive) in experiment [6]. Besides, in experiment [5], the NADPH fluorescence slope is -8.6e-06 (inactive).

Turning to `CCn1ncc(C2=NOC(C(=O)N3CCC(C(N)=O)CC3)C2)c1C` (stereo not drawn), the cell count in experiment [1] was found to be 846. In addition, the inhibition in experiment [1] is -7.8% (inactive); in experiment [3], -117% (inactive); in experiment [7], -11.4% (inactive); in experiment [8], -7.82% (inactive). Moreover, in experiment [2], the inhibition of aggregation is -19.8% (inactive). Moreover, the results for the nuclei count in experiment [2] and in experiment [3] were 105% and 109%, respectively. The fluorescence slope was -0.47 (inactive) in experiment [4] and 0.00576 (inactive) in experiment [6]. The NADPH fluorescence slope in experiment [5] was 3.7e-05 (inactive).

Take `COc1ccc(-c2noc(CN3CCC(Cc4ccccc4)CC3)n2)cc1`: the cell count in experiment [1] is 322. Besides, the inhibition is -0.7% (inactive) in experiment [1], -98.5% (inactive) in experiment [3], -7.04% (inactive) in experiment [7] and -6.07% (inactive) in experiment [8]. Moreover, the inhibition of aggregation in experiment [2] was -24.1% (inactive). The figures for the nuclei count in experiment [2] and in experiment [3] were 104% and 123%, respectively. The fluorescence slope in experiment [4] was -0.553 (inactive); in experiment [6], 0.00696 (inactive). The NADPH fluorescence slope in experiment [5] is 6.3e-06 (inactive).

Turning to `CCOCCCNCC(=O)N1CCN(S(=O)(=O)c2ccc(C)cc2)CC1`, the cell count in experiment [1] was found to be 642. Besides, the inhibition in experiment [1] was 19.3% (inactive); in experiment [3], -61.6% (inactive); in experiment [7] it was 7.31% (inactive); in experiment [8], 27.6% (inactive). The inhibition of aggregation in experiment [2] was -0.2% (inactive). The nuclei count in experiment [2] worked out at 94.5%; in experiment [3], 131%. In addition, the fluorescence slope in experiment [4] was -0.614 (inactive); in experiment [6], 0.00526 (inactive). In addition, in experiment [5], the NADPH fluorescence slope was 1.2e-05 (inactive).

As to `Nc1nc(C2C(=O)CCCC2=O)cs1`, the cell count in experiment [1] turned out to be 391. For the same compound, the inhibition in experiment [1] was -16.3% (inactive); in experiment [3], -93.1% (inactive); in experiment [7], 8.39% (inactive); in experiment [8], 2.35% (inactive). Also, the inhibition of aggregation in experiment [2] is -1.6% (inactive). The nuclei count in experiment [2] was 103%; in experiment [3], 148%. Also, the fluorescence slope in experiment [4] is -0.511 (inactive); in experiment [6], 0.00345 (inactive). Moreover, the NADPH fluorescence slope in experiment [5] is -9.1e-05 (inactive).

What is called inhibition is the drop in the measured response relative to a control, in per cent.

The values above are taken from PubChem BioAssay.
